What was measured:
[1] = Locomotion assessed by Rotarod test in mice; type: organism-based; settings: mouse, in vivo
How it was run: (§1)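 Male Swiss mice (20–26 g), groups of 10, trained on a 3-cm rotarod at 8 rpm. Tested 30 min after ip dosing; impairment defined as failure to stay on for 2 min. TD50 by Litchfield–Wilcoxon, at least 32 animals, 95% confidence limits.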

[2] = Protective index as the ratio of TD50 value to that of ED50 value (from the clonic phase of the audiogenic seizures).; type: functional
How it was run: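 PI = TD50/ED50. TD50 from rotarod (3 cm, 8 rpm; failure to stay on for 2 min) in male Swiss mice 30 min after ip dosing; ED50 from clonic phase of audiogenic seizures in DBA/2 mice 30 min after ip dosing (50% DMSO/saline). Both by Litchfield–Wilcoxon, ≥32 animals each.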

[3] = Partition coefficient (logP); type: physicochemical; settings: octanol/water
How it was run: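 log P calculated with XLOGP 2.0, not measured.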

Rattus norvegicus [4] = species on record: Rattus norvegicus; assay: Percentage reduction of ATPA evoked currents at a concentration of 100 uM in cerebellar neurons
Mus musculus [5] = species on record: Mus musculus; assay: Anticonvulsant activity against audiogenic seizures in DBA/2 mice in clonic phase.; type: functional
How it was run: (§2)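 DBA/2 mice (8–12 g, 22–25 days), groups of 10, given ip doses of 3.3–200 µmol/kg in 50% DMSO/50% saline. Auditory stimulation 30 min later after 60 s habituation under a dome. Incidence of each seizure phase scored. ED50 by Litchfield–Wilcoxon, at least 32 animals, 95% confidence limits.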

[6] = Anticonvulsant activity against audiogenic seizures in DBA/2 mice in tonic phase; type: functional; settings: Mus musculus; how it was run: as §2
[7] = Toxicity assessed by Rotarod test (locomotor deficit) in mice.; type: organism-based; settings: mouse, in vivo; how it was run: as §1
[8] = Protective index as the ratio of TD50 to ED50 (from the clonic phase of the audiogenic seizures).; settings: for selectivity ratio: read-out: PI
How it was run: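 Ratio of rotarod TD50 to ED50 from the clonic phase of audiogenic seizures in DBA/2 mice, both after ip dosing.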

Rattus norvegicus [9] = species on record: Rattus norvegicus; assay: Percentage reduction of KA (kainate) evoked currents at a concentration of 100 uM in cerebellar neurons
[10] = Percentage reduction of ATPA evoked currents at a concentration of 100 uM in cerebellar neurons; type: functional
How it was run: (§3)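 Whole-cell voltage clamp of rat cerebellar granule neurons cultured 7 days (7–8-day-old Sprague–Dawley pups; Ara-C 10 µM from 24 h). External solution pH 7.4. KA or ATPA and test agent all applied at 100 µM by Y-tube, DMSO final below 1%. Mean ± SE of at least 10 cells.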

[11] = Percentage reduction of KA (kainate) evoked currents at a concentration of 100 uM in cerebellar neurons; type: functional; how it was run: as §3
Mus musculus [12] = assay: Anticonvulsant activity against AMPA induced seizures in DBA/2 mice after intracerebro ventricular administration at the CD97 for clonus (9.7 nmol) (95% confidence limits); type: functional; settings: central
Mus musculus [13] = assay: Anticonvulsant activity against AMPA induced seizures in DBA/2 mice after intracerebro ventricular administration at the CD97 for tonus (11.7 nmol) (95% confidence limits); type: functional; settings: central
Mus musculus [14] = assay: Anticonvulsant activity against KA induced seizures in DBA/2 mice at a dose of 32 mg/kg at CD97 after intraperitoneal administration (95% confidence limits); type: functional; settings: ip
Mus musculus [15] = species on record: Mus musculus; assay: Anticonvulsant activity against MES induced seizures in swiss mice in tonic phase (95% confidence limits); type: functional
How it was run: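 Swiss mice dosed ip in 50% DMSO/50% saline, then shocked via ear-clip electrodes (50 mA, 20 ms pulse width, 35 Hz, 400 ms). Protection defined as abolition of tonic hindlimb extension. Four to five doses, 8–10 mice each; ED50 by Litchfield–Wilcoxon with 95% confidence limits.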

Mus musculus [16] = species on record: Mus musculus; assay: Anticonvulsant activity against PTZ induced seizures in swiss mice in clonic phase (95% confidence limits); type: functional
Mus musculus [17] = assay: Anticonvulsant activity against audiogenic seizures in DBA/2 mice in clonic phase after 120 min intraperitoneal administration (95% confidence limit in parentheses); type: functional; settings: ip, 2 h
How it was run: (§4)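 Time course: DBA/2 mice (8–12 g, 22–25 days) dosed ip in 50% DMSO/50% saline and challenged with sound 15 to 120 min after dosing. Clonic phase scored; ED50 in µmol/kg by Litchfield–Wilcoxon with 95% confidence limits. Between-compound differences at each time by Litchfield–Wilcoxon (*p<0.05, **p<0.01).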

Mus musculus [18] = assay: Anticonvulsant activity against audiogenic seizures in DBA/2 mice in clonic phase after 15 min intraperitoneal administration (95% confidence limit in parentheses); type: functional; settings: ip, 0.25 h; how it was run: as §4
Mus musculus [19] = assay: Anticonvulsant activity against audiogenic seizures in DBA/2 mice in clonic phase after 30 min intraperitoneal administration (95% confidence limit in parentheses)**indicates p<0.01; type: functional; settings: ip, 0.5 h
How it was run: (§5)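 DBA/2 mice (8–12 g, 22–25 days old), genetically sound-susceptible, groups of 10. Dosed ip (0.1 mL/10 g) as fresh solution in 50% DMSO/50% saline, doses 3.3-200 μmol/kg; auditory stimulation after 60 s habituation under dome, at 30 min (time-course: 15–120 min post-dose).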

Mus musculus [20] = assay: Anticonvulsant activity against audiogenic seizures in DBA/2 mice in clonic phase after 45 min intraperitoneal administration (95% confidence limit in parentheses)**indicates p<0.01; type: functional; settings: ip, 0.75 h; how it was run: as §5
Mus musculus [21] = assay: Anticonvulsant activity against audiogenic seizures in DBA/2 mice in clonic phase after 60 min intraperitoneal administration (95% confidence limit in parentheses)**indicates p<0.01; type: functional; settings: ip, 1 h; how it was run: as §5
Mus musculus [22] = assay: Anticonvulsant activity against audiogenic seizures in DBA/2 mice in clonic phase after 90 min intraperitoneal administration (95% confidence limit in parentheses)*indicates p<0.05; type: functional; settings: ip, 1.5 h; how it was run: as §4
Mus musculus [23] = species on record: Mus musculus; assay: Anticonvulsant activity against audiogenic seizures in DBA/2 mice in tonic phase (95% confidence limit in parentheses); type: functional; how it was run: as §5
Rattus norvegicus [24] = species on record: Rattus norvegicus; assay: Percentage reduction of ATPA evoked currents at a concentration of 100 uM in cerebellar neurons; remark: listed apart in the source
Rattus norvegicus [25] = species on record: Rattus norvegicus; assay: Percentage reduction of KA (kainate) evoked currents at a concentration of 100 uM in cerebellar neurons; remark: listed apart in the source

Structure (SMILES) | logP ([3]; read-out: logP) | ED50 (Mus musculus [5]) [µmol/kg] | ED50 [6] [µmol/kg] | TD50 [7] [µmol/kg] | selectivity ratio [8] | further results
CNC(=O)N/N=C(\c1ccc(N)cc1)c1cc2c(cc1CC(=O)OC)OCO2 (stereo in doubt; 29) | 2.99 | 10.4 | 9.51 | 38.6 | 3.7 | –
CCCCOC(=O)Cc1cc2c(cc1/C(=N/NC(=O)NC)c1ccc(N)cc1)OCO2 | 3.81 | 66.2 | 39.8 | 179 | 2.7 | –
CCNC(=O)N/N=C(\c1ccc(N)cc1)c1cc2c(cc1CC(=O)OC)OCO2 | 2.89 | 30.3 | 32.8 | 113 | 3.7 | –
CCCNC(=O)N1N=C(c2ccc(N)cc2)c2cc3c(cc2CC1=O)OCO3 | 2.77 | – | – | 182 | 2.6 | –
CNC(=O)NC(=O)Cc1cc2c(cc1C(=O)c1ccc(N)cc1)OCO2 | 1.82 | 39.5 | 28.9 | 134 | 3.4 | –
CCNC(=O)N/N=C(\c1ccc(N)cc1)c1cc2c(cc1CC(=O)OCC)OCO2 | 3.31 | 84.4 | 60.8 | 227 | 2.7 | –
CC1=NN=C(c2ccc(N)cc2)c2cc3c(cc2C1)OCO3 [GYKI-52466] | 3.51 | – | – | – | 2.1 | Reduction (Rattus norvegicus [4]): 45%; Reduction (Rattus norvegicus [9]): 47%
CCCCOC(=O)Cc1cc2c(cc1/C(=N/NC(=O)NCC)c1ccc(N)cc1)OCO2 | 4.24 | 53.1 | 38.7 | 117 | 2.2 | –
CNC(=O)NC(=O)Cc1cc2c(cc1Cc1ccc(N)cc1)OCO2 | 2.23 | 9.28 | 7.65 | 33.3 | 3.6 | Reduction [10]: 32%; Reduction [11]: 54%
Nc1ccc(C2=NNC(=O)Cc3cc4c(cc32)OCO4)cc1 | 2.58 | – | – | – | 6.3 | Reduction (Rattus norvegicus [4]): 94%
CNC(=O)NC(=O)Cc1ccc2c(c1)OCO2 | 1.09 | 87.8 | 74.4 | 219 | 2.5 | –
CNC(=O)N/N=C(\c1ccc(N)cc1)c1cc2c(cc1CC(=O)OC)OCO2 (stereo in doubt; 10) | – | – | – | – | – | ED50 (Mus musculus [12]): 13.9 µmol/kg; ED50 (Mus musculus [13]): 8.9 µmol/kg; ED50 (Mus musculus [14]): 16.6 µmol/kg; ED50 (Mus musculus [15]): 15.7 µmol/kg; ED50 (Mus musculus [16]): 14.7 µmol/kg; ED50 (Mus musculus [17]): 36.8 µmol/kg; ED50 (Mus musculus [18]): 24.1 µmol/kg; ED50 (Mus musculus [19]): 7.87 µmol/kg; ED50 (Mus musculus [20]): 7.75 µmol/kg; TD50 [1]: 28.3 µmol/kg; PI [8]: 3.6; ED50 (Mus musculus [21]): 10.2 µmol/kg; ED50 (Mus musculus [22]): 25.5 µmol/kg; ED50 (Mus musculus [23]): 4.62 µmol/kg; logP [3]: 2.46; Reduction (Rattus norvegicus [24]): 75%; Reduction (Rattus norvegicus [25]): 60%
CCCNC(=O)N/N=C(\c1ccc(N)cc1)c1cc2c(cc1CC(=O)OC)OCO2 | 3.24 | 57.1 | 42.8 | 177 | 3.1 | –
COC(=O)Cc1cc2c(cc1Cc1ccc(N)cc1)OCO2 | 2.68 | 54.3 | 47.7 | 169 | 3.1 | –
CCCOC(=O)Cc1cc2c(cc1/C(=N/NC(=O)NCC)c1ccc(N)cc1)OCO2 | 3.67 | 55.5 | 40.3 | 187 | 3.4 | –

Now from value to molecule, other results behind:

logP ([3]; read-out: logP) | Structure (SMILES) | ED50 (Mus musculus [5]) [µmol/kg] | ED50 [6] [µmol/kg] | TD50 [7] [µmol/kg] | selectivity ratio [8] | further results
1.99 | CNC(=O)N1N=C(c2ccc(N)cc2)c2cc3c(cc2CC1=O)OCO3 | – | – | – | – | TD50 [1]: 48.6 µmol/kg; PI [2]: 3.9; Reduction (Rattus norvegicus [4]): 50%
3.81 | CCCCNC(=O)N/N=C(\c1ccc(N)cc1)c1cc2c(cc1CC(=O)OC)OCO2 | 65 | 38.2 | 188 | 2.9 | –
3.34 | CCCCNC(=O)N1N=C(c2ccc(N)cc2)c2cc3c(cc2CC1=O)OCO3 | – | – | 108 | 2.8 | –
3.24 | CCCOC(=O)Cc1cc2c(cc1/C(=N/NC(=O)NC)c1ccc(N)cc1)OCO2 | 18 | 8.93 | 68.5 | 3.8 | –
2.89 | CCOC(=O)Cc1cc2c(cc1/C(=N/NC(=O)NC)c1ccc(N)cc1)OCO2 | 28.8 | 10.9 | 95.1 | 3.3 | –
2.41 | CCNC(=O)N1N=C(c2ccc(N)cc2)c2cc3c(cc2CC1=O)OCO3 | – | – | 134 | 3.8 | –

From ChEMBL document CHEMBL1135822, “Novel potent AMPA/kainate receptor antagonists: synthesis and anticonvulsant activity of a series of 2-[(4-alkylsemicarbazono)-(4-amino-phenyl)methyl]-4,5-methylenedioxyphenylacetic acid alkyl esters” (J Med Chem, 2002)
